Laboratory results as given in ChEMBL document CHEMBL1152649, “Synthesis, cytotoxicity and human telomerase inhibition activities of a series of 1,2-heteroannelated anthraquinones and anthra[1,2-d]imidazole-6,11-dione homologues” (2009).
Active and inactive are the calls of the source. No cut-off for these calls is given here.

How the values were obtained:
[1] = Cytotoxicity against human H1299 cells at 1 uM after 48 hrs by MTT assay; assay type: functional; settings: NCI-H1299, 48 h
Method in brief: (§1)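 H1299 non-small cell lung cancer cells were grown in RPMI 1640 with 10% FBS, penicillin and streptomycin at 37 °C under 5% CO2. About 2 × 10³ cells per well were seeded and left 24 h. Compounds were dissolved fresh in DMSO, diluted into complete medium and applied for 48 h. MTT was then added for 4 h at 37 °C, followed by lysis buffer (20% SDS, 50% DMF) for 16 h, and absorbance was read at 550 nm.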

[2] = Cytotoxicity against human H1299 cells at 10 uM after 48 hrs by MTT assay; assay type: functional; settings: NCI-H1299, 48 h; method in brief: as §1
[3] = target: Telomerase reverse transcriptase (Homo sapiens) (UniProt O14746); assay: Inhibition of telomerase in human H1299 cells up to 100 uM by TRAP assay; assay type: cell-based
Method in brief: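 PCR-based telomeric repeat amplification protocol (TRAP). The telomerase source was total lysate of H1299 lung cancer cells, with protein measured against BSA standards. Controls were extract without inhibitor and RNase A-treated extract.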

EKVX = assay: Antiproliferative activity against human EKVX cells assessed as cell growth at 10 uM; assay type: functional; settings: read-out: Activity
Method in brief: (§2)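 NCI 60 cell line panel, single-dose screen (10^-5 M) run by the developmental therapeutics program protocol. Results are given as growth percent of treated cells relative to untreated control cells for each line.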

HOP-62 = assay: Antiproliferative activity against human HOP62 cells assessed as cell growth at 10 uM; assay type: functional; settings: read-out: Activity; method in brief: as §2
SW-620 = assay: Antiproliferative activity against human SW620 cells assessed as cell growth at 10 uM; assay type: functional; settings: read-out: Activity
Method in brief: (§3)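 NCI 60 cell line panel, single dose (10^-5 M), run per the Developmental Therapeutics Program protocol (one dose mean graph). Each result is the growth percentage of treated cells relative to untreated control cells.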

[4] = Antiproliferative activity against human Hs 578T cells assessed as cell growth at 10 uM; assay type: functional; settings: read-out: Activity; method in brief: as §2
MCF7 = assay: Antiproliferative activity against human MCF7 cells assessed as cell growth at 10 uM; assay type: functional; settings: read-out: Activity; method in brief: as §2
MDA-MB-231 = assay: Antiproliferative activity against human MDA-MB-231 cells assessed as cell growth at 10 uM; assay type: functional; settings: read-out: Activity; method in brief: as §2
MDA-MB-435 = assay: Antiproliferative activity against human MDA-MB-435 cells assessed as cell growth at 10 uM; assay type: functional; settings: read-out: Activity; method in brief: as §2
NCI/ADR-RES = assay: Antiproliferative activity against human NCI/ADR-RES cells assessed as cell growth at 10 uM; assay type: functional; settings: read-out: Activity; method in brief: as §2
OVCAR-3 = assay: Antiproliferative activity against human OVCAR-3 cells assessed as cell growth at 10 uM; assay type: functional; settings: read-out: Activity; method in brief: as §2
OVCAR-4 = assay: Antiproliferative activity against human OVCAR4 cells assessed as cell growth at 10 uM; assay type: functional; settings: read-out: Activity; method in brief: as §2
OVCAR-5 = assay: Antiproliferative activity against human OVCAR5 cells assessed as cell growth at 10 uM; assay type: functional; settings: read-out: Activity; method in brief: as §2
SK-OV-3 = assay: Antiproliferative activity against human SKOV3 cells assessed as cell growth at 10 uM; assay type: functional; settings: read-out: Activity; method in brief: as §2
CCRF-CEM = assay: Antiproliferative activity against human CCRF-CEM cells assessed as cell growth at 10 uM; assay type: functional; settings: read-out: Activity; method in brief: as §2
K562 = assay: Antiproliferative activity against human K562 cells assessed as cell growth at 10 uM; assay type: functional; settings: read-out: Activity; method in brief: as §2
MOLT-4 = assay: Antiproliferative activity against human MOLT4 cells assessed as cell growth at 10 uM; assay type: functional; settings: read-out: Activity; method in brief: as §2
786-0 = assay: Antiproliferative activity against human 786-0 cells assessed as cell growth at 10 uM; assay type: functional; settings: read-out: Activity; method in brief: as §2
TK-10 = assay: Antiproliferative activity against human TK10 cells assessed as cell growth at 10 uM; assay type: functional; settings: read-out: Activity; method in brief: as §3
UO-31 = assay: Antiproliferative activity against human UO31 cells assessed as cell growth at 10 uM; assay type: functional; settings: read-out: Activity; method in brief: as §3
M14 = assay: Antiproliferative activity against human M14 cells assessed as cell growth at 10 uM; assay type: functional; settings: read-out: Activity; method in brief: as §2
SK-MEL-2 = assay: Antiproliferative activity against human SK-MEL-2 cells assessed as cell growth at 10 uM; assay type: functional; settings: read-out: Activity; method in brief: as §2
SK-MEL-28 = assay: Antiproliferative activity against human SK-MEL-28 cells assessed as cell growth at 10 uM; assay type: functional; settings: read-out: Activity; method in brief: as §2
UACC-62 = assay: Antiproliferative activity against human UACC62 cells assessed as cell growth at 10 uM; assay type: functional; settings: read-out: Activity; method in brief: as §3
DU-145 = assay: Antiproliferative activity against human DU145 cells assessed as cell growth at 10 uM; assay type: functional; settings: read-out: Activity; method in brief: as §2
PC-3 = assay: Antiproliferative activity against human PC3 cells assessed as cell growth at 10 uM; assay type: functional; settings: read-out: Activity; method in brief: as §2
SF-295 = assay: Antiproliferative activity against human SF295 cells assessed as cell growth at 10 uM; assay type: functional; settings: read-out: Activity; method in brief: as §2
SF-539 = assay: Antiproliferative activity against human SF539 cells assessed as cell growth at 10 uM; assay type: functional; settings: read-out: Activity; method in brief: as §2
SNB-19 = assay: Antiproliferative activity against human SNB19 cells assessed as cell growth at 10 uM; assay type: functional; settings: read-out: Activity; method in brief: as §2
SNB-75 = assay: Antiproliferative activity against human SNB75 cells assessed as cell growth at 10 uM; assay type: functional; settings: read-out: Activity; method in brief: as §3
U-251 = assay: Antiproliferative activity against human U251 cells assessed as cell growth at 10 uM; assay type: functional; settings: read-out: Activity; method in brief: as §3
HOP-92 = assay: Antiproliferative activity against human HOP92 cells assessed as cell growth at 10 uM; assay type: functional; settings: read-out: Activity; method in brief: as §2
NCI-H226 = assay: Antiproliferative activity against human NCI-H226 cells assessed as cell growth at 10 uM; assay type: functional; settings: read-out: Activity; method in brief: as §2
NCI-H23 = assay: Antiproliferative activity against human NCI-H23 cells assessed as cell growth at 10 uM; assay type: functional; settings: read-out: Activity; method in brief: as §2
NCI-H322M = assay: Antiproliferative activity against human NCI-H322M cells assessed as cell growth at 10 uM; assay type: functional; settings: read-out: Activity; method in brief: as §2
NCI-H460 = assay: Antiproliferative activity against human NCI-H460 cells assessed as cell growth at 10 uM; assay type: functional; settings: read-out: Activity; method in brief: as §2
COLO 205 = assay: Antiproliferative activity against human COLO205 cells assessed as cell growth at 10 uM; assay type: functional; settings: read-out: Activity; method in brief: as §2
HCC 2998 = assay: Antiproliferative activity against human HCC2998 cells assessed as cell growth at 10 uM; assay type: functional; settings: read-out: Activity; method in brief: as §2
HCT-15 = assay: Antiproliferative activity against human HCT15 cells assessed as cell growth at 10 uM; assay type: functional; settings: read-out: Activity; method in brief: as §2
HT-29 = assay: Antiproliferative activity against human HT-29 cells assessed as cell growth at 10 uM; assay type: functional; settings: read-out: Activity; method in brief: as §2
KM12 = assay: Antiproliferative activity against human KM12 cells assessed as cell growth at 10 uM; assay type: functional; settings: read-out: Activity; method in brief: as §2
[5] = target: Telomerase reverse transcriptase (Homo sapiens) (UniProt O14746); assay: Inhibition of TERT in human H1299 cells assessed as residual transcriptional activity at 1 uM after 24 hrs by SEAP reporter gene assay; values are per cent of control
[6] = target: Telomerase reverse transcriptase (Homo sapiens) (UniProt O14746); assay: Inhibition of TERT in human H1299 cells assessed as residual transcriptional activity at 10 uM after 24 hrs by SEAP reporter gene assay; values are per cent of control
[7] = target: Telomerase reverse transcriptase (Homo sapiens) (UniProt O14746); assay: Inhibition of TERT in human H1299 cells assessed as residual transcriptional activity at 100 uM after 24 hrs by SEAP reporter gene assay; values are per cent of control

Telomerase reverse transcriptase (Homo sapiens), sequence (O14746 whole entry): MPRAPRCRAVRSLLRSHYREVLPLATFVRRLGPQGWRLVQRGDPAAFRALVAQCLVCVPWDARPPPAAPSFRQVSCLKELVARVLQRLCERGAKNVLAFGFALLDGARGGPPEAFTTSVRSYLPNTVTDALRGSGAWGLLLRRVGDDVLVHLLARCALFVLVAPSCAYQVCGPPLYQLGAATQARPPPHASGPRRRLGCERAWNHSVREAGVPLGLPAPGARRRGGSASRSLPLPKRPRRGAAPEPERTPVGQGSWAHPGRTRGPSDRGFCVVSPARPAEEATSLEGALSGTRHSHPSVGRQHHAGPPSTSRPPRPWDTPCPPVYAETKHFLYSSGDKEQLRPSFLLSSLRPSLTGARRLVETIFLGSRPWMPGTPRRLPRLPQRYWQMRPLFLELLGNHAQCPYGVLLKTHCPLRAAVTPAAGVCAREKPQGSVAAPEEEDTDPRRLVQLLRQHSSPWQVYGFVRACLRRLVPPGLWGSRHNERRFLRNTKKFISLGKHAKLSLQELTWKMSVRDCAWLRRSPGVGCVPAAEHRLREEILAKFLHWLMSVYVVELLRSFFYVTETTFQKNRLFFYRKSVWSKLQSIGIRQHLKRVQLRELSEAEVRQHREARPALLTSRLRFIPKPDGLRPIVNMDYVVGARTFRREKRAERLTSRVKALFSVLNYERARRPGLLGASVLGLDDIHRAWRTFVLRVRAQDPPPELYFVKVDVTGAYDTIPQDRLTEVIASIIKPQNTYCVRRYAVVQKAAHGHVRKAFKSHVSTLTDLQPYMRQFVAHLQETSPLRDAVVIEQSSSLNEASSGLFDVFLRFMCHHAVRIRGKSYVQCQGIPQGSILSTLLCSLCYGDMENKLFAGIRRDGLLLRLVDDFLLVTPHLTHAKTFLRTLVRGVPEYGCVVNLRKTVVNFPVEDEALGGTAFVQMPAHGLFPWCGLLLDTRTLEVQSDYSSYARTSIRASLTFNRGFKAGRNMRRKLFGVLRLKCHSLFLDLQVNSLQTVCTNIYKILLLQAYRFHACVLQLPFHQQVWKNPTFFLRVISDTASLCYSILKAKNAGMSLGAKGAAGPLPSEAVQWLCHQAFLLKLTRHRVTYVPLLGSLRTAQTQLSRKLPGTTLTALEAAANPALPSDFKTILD

Cc1ccc(-c2nc3ccc4c(c3[nH]2)C(=O)c2ccccc2C4=O)cc1
viability at 1 µM [1]: 75% | viability at 10 µM [2]: 72% | inhibition [3]: inactive | growth at 10 µM (EKVX): 91.2% | growth at 10 µM (HOP-62): 110% | growth at 10 µM (SW-620): 113% | growth at 10 µM [4]: 138% | growth at 10 µM (MCF7): 41.9% | growth at 10 µM (MDA-MB-231): 97.6% | growth at 10 µM (MDA-MB-435): 105% | growth at 10 µM (NCI/ADR-RES): 104% | growth at 10 µM (OVCAR-3): 96.1% | growth at 10 µM (OVCAR-4): 96.8% | growth at 10 µM (OVCAR-5): 106% | growth at 10 µM (SK-OV-3): 84.5% | growth at 10 µM (CCRF-CEM): 101% | growth at 10 µM (K562): 102% | growth at 10 µM (MOLT-4): 106% | growth at 10 µM (786-0): 113% | growth at 10 µM (TK-10): 154% | growth at 10 µM (UO-31): 75.2% | growth at 10 µM (M14): 106% | growth at 10 µM (SK-MEL-2): 79.6% | growth at 10 µM (SK-MEL-28): 154% | growth at 10 µM (UACC-62): 90% | growth at 10 µM (DU-145): 98.8% | growth at 10 µM (PC-3): 87.6% | growth at 10 µM (SF-295): 94.2% | growth at 10 µM (SF-539): 91.7% | growth at 10 µM (SNB-19): 97.8% | growth at 10 µM (SNB-75): 107% | growth at 10 µM (U-251): 104% | growth at 10 µM (HOP-92): 77.3% | growth at 10 µM (NCI-H226): 101% | growth at 10 µM (NCI-H23): 98.8% | growth at 10 µM (NCI-H322M): 84.6% | growth at 10 µM (NCI-H460): 93.6% | growth at 10 µM (COLO 205): 108% | growth at 10 µM (HCC 2998): 104% | growth at 10 µM (HCT-15): 100% | growth at 10 µM (HT-29): 106% | growth at 10 µM (KM12): 106% | residual activity [5]: 86% | residual activity [6]: 82% | residual activity [7]: 29%

O=C1c2ccccc2C(=O)c2c1ccc1nc(-c3ccccc3)[nH]c21
viability at 1 µM [1]: 79% | viability at 10 µM [2]: 72% | inhibition [3]: inactive | growth at 10 µM (EKVX): 77.1% | growth at 10 µM (HOP-62): 109% | growth at 10 µM (SW-620): 82.8% | growth at 10 µM [4]: 30.4% | growth at 10 µM (MCF7): 51.8% | growth at 10 µM (MDA-MB-231): 81.4% | growth at 10 µM (MDA-MB-435): 101% | growth at 10 µM (NCI/ADR-RES): 90.2% | growth at 10 µM (OVCAR-3): 69.2% | growth at 10 µM (OVCAR-4): 73.4% | growth at 10 µM (OVCAR-5): 109% | growth at 10 µM (SK-OV-3): 115% | growth at 10 µM (CCRF-CEM): 86.3% | growth at 10 µM (K562): 76% | growth at 10 µM (MOLT-4): 88.3% | growth at 10 µM (786-0): 111% | growth at 10 µM (TK-10): 82% | growth at 10 µM (UO-31): 57.6% | growth at 10 µM (M14): 101% | growth at 10 µM (SK-MEL-2): 62.6% | growth at 10 µM (SK-MEL-28): 60.4% | growth at 10 µM (UACC-62): 70.4% | growth at 10 µM (DU-145): 84.3% | growth at 10 µM (PC-3): 52.5% | growth at 10 µM (SF-295): 73.6% | growth at 10 µM (SF-539): 96.2% | growth at 10 µM (SNB-19): 102% | growth at 10 µM (SNB-75): 75.1% | growth at 10 µM (U-251): 97.1% | growth at 10 µM (HOP-92): 50.7% | growth at 10 µM (NCI-H226): 80.5% | growth at 10 µM (NCI-H23): 91.7% | growth at 10 µM (NCI-H322M): 77.4% | growth at 10 µM (NCI-H460): 86.2% | growth at 10 µM (COLO 205): 92% | growth at 10 µM (HCC 2998): 105% | growth at 10 µM (HCT-15): 86.3% | growth at 10 µM (HT-29): 83.2% | growth at 10 µM (KM12): 75.5% | residual activity [5]: 81% | residual activity [6]: 78% | residual activity [7]: 10%
